From ChEMBL document CHEMBL1126879, “A new series of imidazolones: highly specific and potent nonpeptide AT1 angiotensin II receptor antagonists” (J Med Chem, 1993) come the findings set out here.

Experiment [1] has as its target T1, Type-1 angiotensin II receptor B (Rattus norvegicus, UniProt P29089).
T1 sequence (P29089 whole entry): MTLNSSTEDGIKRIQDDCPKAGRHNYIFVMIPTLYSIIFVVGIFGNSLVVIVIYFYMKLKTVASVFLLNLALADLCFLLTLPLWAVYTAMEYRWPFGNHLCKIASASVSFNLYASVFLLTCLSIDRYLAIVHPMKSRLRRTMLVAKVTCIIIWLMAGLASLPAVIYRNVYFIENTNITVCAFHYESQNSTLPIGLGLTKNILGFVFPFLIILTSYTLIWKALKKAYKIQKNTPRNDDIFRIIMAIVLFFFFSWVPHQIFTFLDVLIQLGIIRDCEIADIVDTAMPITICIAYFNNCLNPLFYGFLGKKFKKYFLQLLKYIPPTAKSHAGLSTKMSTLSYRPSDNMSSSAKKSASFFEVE
The experiment in a line: Binding affinity for Angiotensin II receptor, type 1 measured by ability to displace [125I]- A II from its specific binding site in rat liver membrane. The class given is cell membranes. An outline of the steps: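 Purified plasma membranes from male Sprague-Dawley rat liver, isolated on a sucrose gradient, 20–30 μg protein per assay. Filtered, then gamma counted. Nonspecific binding with 1 μM unlabeled AII. Triplicates; IC50 and Hill coefficient from Hill plots.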

The species entered for the next experiment is Oryctolagus cuniculus. The experiment in a line: Antagonistic activity through inhibition of A II induced contractions on rabbit aortic strips. The class given is functional. Conditions: Aorta.

For `CCCCC1=NC2(CCCC2)C(=O)N1Cc1ccc(-c2ccccc2C#N)cc1`, the IC50 in experiment [1] was 440 nM; in the experiment filed under Oryctolagus cuniculus, above 10000 nM.
On to `CCCCC1=NC2(CCCC2)C(=O)N1Cc1ccc(-c2ccccc2-c2nnn[nH]2)cc1` [IRBESARTAN], for which the values for the IC50 (in experiment [1]; in the experiment filed under Oryctolagus cuniculus) were 1.3 nM and 4 nM, respectively.
As to `CCCCC1=NC2(CCN(C(=O)C(N)CC(=O)O)CC2)C(=O)N1Cc1ccc(-c2ccccc2C(=O)O)cc1` (stereo not given), in experiment [1], the IC50 was found to be 800 nM.
For the molecule `CCCCC1=NC2(CCC2)C(=O)N1Cc1ccc(-c2ccccc2C(=O)O)cc1`, the figures for the IC50 (in experiment [1]; in the experiment filed under Oryctolagus cuniculus) were 38 nM and 42 nM, respectively.
With `CCCCC1=NC(c2ccccc2)(c2ccccc2)C(=O)N1Cc1ccc(-c2ccccc2C(=O)O)cc1`, the IC50 in experiment [1] was 3000 nM; in the experiment listed under Oryctolagus cuniculus, 5400 nM.
The corresponding values for `CNCC(=O)N[C@@H](CCCNC(=N)N)C(=O)N[C@H](C(=O)N[C@@H](Cc1ccc(O)cc1)C(=O)N[C@H](C(=O)N[C@@H](Cc1cnc[nH]1)C(=O)N1CCC[C@H]1C(=O)N[C@@H](C)C(=O)O)C(C)C)C(C)C` [SARALASIN] are 2.4 nM and 2.3 nM.
Consider `O=C(O)c1ccccc1-c1ccc(CN2C(=O)C3(CCCC3)N=C2Cc2ccccc2)cc1`, for which the IC50 came to 2500 nM in experiment [1] and 3900 nM in the experiment listed under Oryctolagus cuniculus.
With `CCCCC1=NC2(CCN(Cc3ccccc3)CC2)C(=O)N1Cc1ccc(-c2ccccc2C(=O)O)cc1`, the results for the IC50 (in experiment [1]; in the experiment listed under Oryctolagus cuniculus) were 110 nM and 420 nM, respectively.
The corresponding values for `CCCCC1=NC2(CCOCC2)C(=O)N1Cc1ccc(-c2ccccc2C(=O)O)cc1` are 47 nM and 200 nM.
Turning to `CCCCC1=NC2(CCCCCCCCCC2)C(=O)N1Cc1ccc(-c2ccccc2C(=O)O)cc1`, the IC50 (in experiment [1]; in the experiment filed under Oryctolagus cuniculus) was 350 nM each time.
Take `CCCCC1=NC2(CCCC2)C(=O)N1Cc1ccc(-c2ccccc2C(=O)OC)cc1`: the half-inhibitory concentration (IC50) in experiment [1] was 1800 nM; in the experiment listed under Oryctolagus cuniculus, above 10000 nM.
The corresponding values for `CCCCC1=NC2(CCCC2)C(=S)N1Cc1ccc(-c2ccccc2C(=O)O)cc1` are 80 nM and 52 nM.
The corresponding values for `CCCCC1=NC2(C(=O)N1Cc1ccc(-c3ccccc3C(=O)O)cc1)C1CC3CC(C1)CC2C3` (stereo not given) are 62 nM and 23 nM.
For `CCCCC1=NC2(Cc3ccccc3C2)C(=O)N1Cc1ccc(-c2ccccc2C(=O)O)cc1`, the results for the IC50 (in experiment [1]; in the experiment listed under Oryctolagus cuniculus) were 60 nM and 240 nM, respectively.
The corresponding values for `CCCCC1=NC2(CCN(C(C)=O)CC2)C(=O)N1Cc1ccc(-c2ccccc2C(=O)O)cc1` are 18 nM and 130 nM.
`CCCCc1nc(Cl)c(CO)n1Cc1ccc(-c2ccccc2-c2nnn[nH]2)cc1` [LOSARTAN] came in with a 50% inhibitory concentration (IC50) in the experiment filed under Oryctolagus cuniculus of 25 nM.
